Drawing on ChEMBL document CHEMBL3244174, “Synthesis and biological activity of some new furan quaternary salts” (J Med Chem, 1977), this text covers MIC, Activity and LD50 for five compounds.

The structures appear in SMILES notation. Calls of active or inactive are those of the source. The rule behind the calls is not given here.

What is called MIC is the lowest concentration found to suppress growth. What is called LD50 is the dose at which mortality reaches 50%.

Data set [1] concerns Histoplasma capsulatum. Briefly: Antifungal activity against Histoplasma capsulatum RNSH Hi-70 1/2 assessed as growth inhibition by agar dilution method. The data set is classed as functional. On the technique in general: In agar dilution, organisms are placed on agar that contains the substance at set levels.
Data set [2] has as its system Klebsiella pneumoniae. In words: Antibacterial activity against Klebsiella pneumoniae ATCC 10031 assessed as growth inhibition after 24 hrs by dilution tube method. To be noted: ATCC 10031, 24 h. The data set is classed as functional. The procedure, abridged: (§1)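 Broth tube dilution in Tryptone Soya Broth, duplicate tubes at each concentration. MIC (μg/ml) was the highest dilution preventing visible growth. Nitrofurantoin run under the same conditions.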

Data set [3] has as its system Agrobacterium tumefaciens. Briefly: Antibacterial activity against Agrobacterium tumefaciens NRRL B-36 assessed as growth inhibition after 24 hrs by dilution tube method. The data set is classed as functional. The note with it: NRRL B-36, 24 h. The procedure, abridged:
as §1

The test system of data set [4] is Rodentolepis nana. Briefly: Anthelmintic activity against viable ova stage of Hymenolepis nana infected in rat assessed as decrease in intestinal worm load at 250 mg/kg, po measured on day 3. Type of data set: functional, organism-based. Details: dose 250 mg/kg. The procedure, abridged:
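Young male rats (25–30 g, University of Freiburg strain) infected with 200 viable ova, then given a single 250 mg/kg oral dose. Worms from each rat's small intestine collected and scored on day 3. A mean score of 0–10% of control taken as active.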

For data set [5], the system named is Nannizzia gypsea. In words: Antifungal activity against Microsporum gypseum 153 CSTM assessed as growth inhibition by agar dilution method. The data set is classed as functional.
The subject of data set [6] is Nippostrongylus brasiliensis. Briefly: Anthelmintic activity against larvae stage of Nippostrongylus brasiliensis infected in rat assessed as decrease in worm load at 250 mg/kg, po administered on day 8 post infection. Details: dose 250 mg/kg. Type of data set: functional, organism-based. The procedure, abridged: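 Young male rats (25–30 g, University of Freiburg strain), 3 per compound, infected with 500 infective larvae; single 250 mg/kg oral dose on day 8. Worm loads of treated and control groups compared; 90% deparasitization taken as active. Whitlock–Bliss technique as modified by Steward.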

Data set [7] has as its system Mycobacterium tuberculosis. Briefly: Antibacterial activity against Mycobacterium tuberculosis H37Rv assessed as growth inhibition by serial dilution method. Type of data set: functional. The procedure, abridged: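 M. tuberculosis H37Rv maintained on Lowenstein–Jensen medium; tested in Youman's medium by serial dilution.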
In data set [8] the test system is Trichophyton rubrum. Briefly: Antifungal activity against Trichophyton rubrum 252 CSTM assessed as growth inhibition by agar dilution method. Type of data set: functional.
Data set [9] has as its system Staphylococcus aureus. Briefly: Antibacterial activity against Staphylococcus aureus ATCC 6538 assessed as growth inhibition after 24 hrs by dilution tube method. The data set is classed as functional. The note with it: ATCC 6538, 24 h. The procedure, abridged: as §1
Data set [10] has as its system Escherichia coli. In words: Antibacterial activity against Escherichia coli 114 assessed as growth inhibition after 24 hrs by dilution tube method. Type of data set: functional. To be noted: Escherichia coli, 114, 24 h. The procedure, abridged:
as §1

In data set [11] the test system is Cryptococcus neoformans. In words: Antifungal activity against Cryptococcus neoformans 103 assessed as growth inhibition by agar dilution method. The data set is classed as functional.
Data set [12] relates to Enterococcus faecalis. In words: Antibacterial activity against Streptococcus faecalis ATCC 10541 assessed as growth inhibition after 24 hrs by dilution tube method. The data set is classed as functional. To be noted: ATCC 10541, 24 h. The procedure, abridged: as §1
Data set [13] concerns Pseudomonas aeruginosa. In words: Antibacterial activity against Pseudomonas aeruginosa ATCC 10145 assessed as growth inhibition after 24 hrs by dilution tube method. The data set is classed as functional. To be noted: ATCC 10145, 24 h. The procedure, abridged:
as §1

The subject of data set [14] is Microsporum canis. Briefly: Antifungal activity against Microsporum canis VM-200 USPHS assessed as growth inhibition by agar dilution method. Type of data set: functional.
The test system of data set [15] is Trichophyton mentagrophytes. In words: Antifungal activity against Trichophyton mentagrophytes A-280 USPHS assessed as growth inhibition by agar dilution method. Type of data set: functional.
The test system of data set [16] is Salmonella typhi. Briefly: Antibacterial activity against Salmonella typhi 115 assessed as growth inhibition after 24 hrs by dilution tube method. Type of data set: functional, Salmonella enterica subsp. enterica serovar Typhi. The note with it: Salmonella enterica, 115, 24 h. The procedure, abridged:
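Dilution tube method in Tryptone Soya Broth; MIC (μg/ml) taken as highest dilution preventing visible growth; duplicates at every concentration; nitrofurantoin reference run under same conditions.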

Data set [17] in a line: Acute toxicity in ip dosed mouse. The data set is classed as organism-based. The note with it: in vivo. The procedure, abridged: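 Mice dosed intraperitoneally; LD50 determined.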
Data set [18] relates to Candida albicans. Briefly: Antifungal activity against Candida albicans SKF 2270 assessed as growth inhibition by agar dilution method. Type of data set: functional.

Turning to `Cc1cc(OCCCC[N+](C)(C)Cc2ccc(Br)o2)c(C(C)C)cc1Cl.[Br-]`, the minimal inhibitory concentration (MIC) is greater than 200 µg/mL in data set [1]; 2.5 µg/mL in data set [2]; 25 µg/mL in [3]; 50 µg/mL in data set [5]; 7.5 µg/mL in data set [7]; greater than 200 µg/mL in [8]. Besides, the minimum inhibitory concentration (MIC) was 2.5 µg/mL in data set [9]; greater than 200 µg/mL in data set [10]; 25 µg/mL in data set [11]; 7.5 µg/mL in [12]; 2.5 µg/mL in data set [13]; 75 µg/mL in data set [14]. Also, the minimal inhibitory concentration (MIC) in [15] is 50 µg/mL; in data set [16], greater than 200 µg/mL; in [18], 50 µg/mL. The outcome in [4] and in data set [6] was inactive. The compound further registered an LD50 in [17] of 25 mg/kg.
For the compound `C[N+](C)(CCCCCCOc1c(Br)cc(Br)cc1Br)Cc1ccc([N+](=O)[O-])o1.[Br-]`, the MIC stood at 25 µg/mL in data set [1]; 5 µg/mL in data set [2]; 25 µg/mL in data set [3]; 100 µg/mL in data set [5]; 10 µg/mL in data set [7]; 100 µg/mL in data set [8]. Moreover, the minimal inhibitory concentration (MIC) in [9] was determined as 10 µg/mL; in data set [10], 200 µg/mL; in data set [11] it was 100 µg/mL; in data set [12], 25 µg/mL; in data set [13], 2.5 µg/mL; in [14] it was 100 µg/mL. The MIC in [15] is greater than 200 µg/mL; in data set [16] it was 100 µg/mL; in [18], greater than 200 µg/mL. Further, the outcome in data set [4] and in data set [6] was inactive. Further, the 50% lethal dose (LD50) in [17] came to 75 mg/kg.
With `Cc1cc(OCCCCC[N+](C)(C)Cc2ccc(Br)o2)c(C(C)C)cc1Cl.[Br-]`, the MIC in data set [1] was 100 µg/mL; in data set [2], 2.5 µg/mL; in data set [3] it was 10 µg/mL; in data set [5], greater than 200 µg/mL; in data set [7], 10 µg/mL; in data set [8], greater than 200 µg/mL. The MIC in [9] was found to be 2.5 µg/mL; in data set [10], 100 µg/mL; in [11] it was 10 µg/mL; in [12], 5 µg/mL; in data set [13], 2.5 µg/mL; in [14], 100 µg/mL. Further, the MIC in [15] is 100 µg/mL; in data set [16], 50 µg/mL; in data set [18], greater than 200 µg/mL. The result in data set [4] and in data set [6] was inactive. The same compound came in with an LD50 in [17] of 37.5 mg/kg.
As to `C[N+](C)(CCCCCOc1c(Br)cc(Br)cc1Br)Cc1ccc(Br)o1.[Br-]`, the MIC in data set [1] is 100 µg/mL; in data set [2], 1.5 µg/mL; in data set [3], 25 µg/mL; in data set [5], greater than 200 µg/mL; in data set [7], 10 µg/mL; in data set [8], greater than 200 µg/mL. The MIC was 2 µg/mL in data set [9]; 100 µg/mL in [10]; 25 µg/mL in data set [11]; 7.5 µg/mL in [12]; 2 µg/mL in data set [13]; greater than 200 µg/mL in data set [14]. The MIC in data set [15] was greater than 200 µg/mL; in data set [16] it was 50 µg/mL; in data set [18], greater than 200 µg/mL. Further, the outcome in data set [4] and in [6] was inactive. Besides, the median lethal dose (LD50) in data set [17] was 25 mg/kg.
`C[N+](C)(CCCCOc1c(Br)cc(Br)cc1Br)Cc1ccc(Br)o1.[Br-]`: the MIC in data set [1] was 50 µg/mL; in [2], 7.5 µg/mL; in [3] it was 50 µg/mL; in data set [5] it was greater than 200 µg/mL; in data set [7] it was 50 µg/mL; in data set [8], greater than 200 µg/mL. Further, the MIC in data set [9] is 5 µg/mL; in data set [10], greater than 200 µg/mL; in data set [11] it was 25 µg/mL; in data set [12] it was 25 µg/mL; in [13], 5 µg/mL; in [14] it was greater than 200 µg/mL. For the same compound, the minimum inhibitory concentration (MIC) was greater than 200 µg/mL in data set [15], 100 µg/mL in [16] and greater than 200 µg/mL in data set [18]. For the same compound, the outcome in data set [4] and in data set [6] was inactive. This compound yielded an LD50 in data set [17] of 37.5 mg/kg.
